Active and inactive are the calls of the source. The calls are words filed in the database; no cut-off is given here.
Assays:
Rattus norvegicus [1] = experiment: Neuromuscular blocking activity in Wistar rat tibialis muscle assessed as reduction in electrically induced twitches at 100 mg/kg, ip in presence of physostigmine; format: functional, organism-based
Rattus norvegicus [2] = experiment: Neuromuscular blocking activity in Wistar rat tibialis muscle assessed as reduction in tetanus stimulated muscle twitches at 100 mg/kg, ip; format: functional, organism-based
Method in brief: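 Male Wistar rats (250 g, N = 4-8 per group) anaesthetised with urethane (1.25 g/kg i.p.), tracheally cannulated and ventilated with room air at 90 breaths/min. Tibialis twitch tension recorded with body temperature kept at 37 ± 1 °C. Tetanus given at 30 Hz for 5-10 s. Drug given i.p. in DMSO or water at 1-100 mg/kg. Twitches expressed as % of pre-drug amplitude.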

Rattus norvegicus [3] = experiment: Neuromuscular blocking activity in ip dosed Wistar rat tibialis muscle assessed as reduction in electrically-induced twitches; format: functional
Method in brief: (§1)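 Male Wistar rats (250 g, N = 4-8 per group) anaesthetized with urethane (25% in water, 1.25 g/kg i.p.). Tracheal cannula with artificial room-air ventilation at 90 breaths/min, 20 c.c./kg. Rectal temperature held at 37 ± 1 °C. Tibialis twitch tension is expressed as % of pre-drug amplitude. Drug is given i.p. in DMSO or water, 1-100 mg/kg; ED50 and 90%-depression dose derived; mean ± S.E.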

Rattus norvegicus [4] = experiment: Neuromuscular blocking activity in against electrically-induced twitches in Wistar rat tibialis muscle assessed as time duration of muscle block at 100 mg/kg, ip; format: functional; method in brief: as §1
Rattus norvegicus [5] = experiment: Neuromuscular blocking activity in Wistar rat tibialis muscle assessed as reduction in electrically-induced twitches by measuring time required for 90% blockage at 100 mg/kg, ip; format: functional; method in brief: as §1
Gallus gallus [6] = experiment: Neuromuscular blocking activity in chicks assessed as induction of flaccid paralysis by measuring time of onset of muscle relaxation at 0.15 mmol/Kg, ip administered as single dose; format: functional
Method in brief: (§2)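 4-day-old chicks (50 g) receive a single submaximal dose i.p., taken from the rat twitch study (0.15 mmol/kg). The type of paralysis, flaccid or spastic, is noted. The onset of head drop and of complete paralysis is timed after administration. Atracurium and succinylcholine serve as positive controls.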

Rattus norvegicus [7] = experiment: Neuromuscular blocking activity in Wistar rat tibialis muscle assessed as reduction in electrically-induced twitches by measuring time of onset at 100 mg/kg, ip; format: functional; method in brief: as §1
Gallus gallus [8] = experiment: Neuromuscular blocking activity in ip dosed chicks assessed as induction of flaccid paralysis; format: functional; method in brief: as §2
Gallus gallus [9] = experiment: Neuromuscular blocking activity in chicks assessed as induction of flaccid paralysis by measuring time of onset of head drop at 0.15 mmol/Kg, ip administered as single dose; format: functional; method in brief: as §2
Rattus norvegicus [10] = experiment: Neuromuscular blocking activity in Wistar rat tibialis muscle assessed as reduction in electrically-induced twitches by measuring time required for 50% blockage at 100 mg/kg, ip; format: functional; method in brief: as §1
Rattus norvegicus [11] = experiment: Reversal of neuromuscular blocking activity against electrically induced twitches in Wistar rat tibialis muscle at 100 mg/kg, ip in presence of physostigmine relative to control; format: functional
[12] = Toxicity in ip dosed mouse measured for 72 hrs; format: organism-based; details: in vivo
Method in brief: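 Male mice, grouped, given i.p. doses of 0.1-5 mmol/kg. Observed continuously for 6 h, then kept under observation for 72 h, with behavioural changes and deaths recorded. Percentage death per dose converted to probits to derive the LD50.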

Rattus norvegicus [13] = experiment: Reversal of neuromuscular blocking activity in Wistar rat tibialis muscle assessed as time of onset of reversal at 100 mg/kg, ip in presence of physostigmine; format: functional
Gallus gallus [14] = experiment: Neuromuscular blocking activity in chicks assessed as induction of spastic paralysis by measuring time of onset of muscle relaxation at 0.15 mmol/Kg, ip administered as single dose; format: functional; method in brief: as §2
Gallus gallus [15] = experiment: Neuromuscular blocking activity in ip dosed chicks assessed as induction of spastic paralysis; format: functional; method in brief: as §2

Compound	Activity (Rattus norvegicus [1])	Activity (Rattus norvegicus [2])	ED50 (Rattus norvegicus [3]) [µmol/kg]	Time (Rattus norvegicus [4]) [min]	Time (Rattus norvegicus [5]) [min]	Time (Gallus gallus [6]) [min]	Time (Rattus norvegicus [7]) [min]	ED50 (Gallus gallus [8]) [µmol/kg]	Time (Gallus gallus [9]) [min]	Time (Rattus norvegicus [10]) [min]	Activity (Rattus norvegicus [11]) [%]	LD50 at 72 h [12] [mg/kg]	Time (Rattus norvegicus [13]) [min]	Time (Gallus gallus [14]) [min]	ED50 (Gallus gallus [15]) [µmol/kg]
O=C1CCCN2N=C(c3ccc(F)cc3)SC2=N1	inactive	Active	360	110	28	15	10	300	11	18	–	–	–	–	–
O=C1CCCN2N=C(c3ccc(Br)cc3)SC2=N1	–	Active	150	70	10	1	3	150	0.25	7	100	195	1	–	–
C[N+](C)(C)CCOC(=O)CCC(=O)OCC[N+](C)(C)C.[Cl-].[Cl-] [SUCCINYLCHOLINE CHLORIDE]	inactive	inactive	30	20	5	–	2	–	–	3	–	–	–	0.5	30
COc1ccc(CC2c3cc(OC)c(OC)cc3CC[N+]2(C)CCC(=O)OCCCCCOC(=O)CC[N+]2(C)CCc3cc(OC)c(OC)cc3C2Cc2ccc(OC)c(OC)c2)cc1OC.O=S(=O)([O-])c1ccccc1.O=S(=O)([O-])c1ccccc1 (configuration not stated) [ATRACURIUM BESYLATE]	–	Active	16	30	12	10	5	16	5	8	100	–	2	–	–

Source: ChEMBL document CHEMBL5244203, “Thiadiazolodiazepine analogues as a new class of neuromuscular blocking agents: Synthesis, biological evaluation and molecular modeling study” (Eur J Med Chem, 2017)
